Here are results for two compounds from paper PMC3947039 (ACS chemical biology, 2013).

The target in assay [1] is ADAM17. Particulars: read-out: Ki ADAM17; competitive; cited from earlier work.
The subject of assay [2] is MMP-1. Particulars: at 250 μM; cited from earlier work.
Assay [3] has as its system wild-type mice. Kind of assay: H&E staining of wounds, re-epithelialization, wild-type mice. It counts as in vivo, mouse. As to conditions: topical, day 14. In a few lines:
(§1)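 Wounds were treated topically with the test compound in saline, or with saline vehicle alone. Wounds were imaged at a common scale. Day-14 wound tissue was H&E stained, and the re-epithelialized region was traced on the sections.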

The test system of assay [4] is MMP-19. Particulars: at 30 μM; cited from earlier work.
The test system of assay [5] is MMP-7. As to conditions: at 250 μM; cited from earlier work.
The subject of assay [6] is ADAM9. Particulars: at 20 μM; cited from earlier work.
In assay [7] the test system is db/db mice. In words: H&E staining of wounds, re-epithelialization, db/db mice. The assay is classed as in vivo, mouse. Particulars: topical, day 14. Put shortly:
as §1

The subject of assay [8] is wild-type mice. In words: Excisional wound-healing model in wild-type mice, topical treatment. The assay is classed as in vivo, mouse. Put shortly: (§2)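 Test compound dissolved in saline at 5.0 mg mL−1 as the dosing solution; saline vehicle; both filter-sterilised. Applied topically to excisional wounds in db/db or wild-type mice. Wound healing scored on days 1, 3, 7, 10 and 14, with n = 35, 28, 21, 14 and 7 mice on those days. Results given as mean ± SD, with treated versus vehicle compared statistically.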

Assay [9] deals with MMP-9 (Mus musculus, UniProt P41245). In words: In-situ zymography with DQ-gel in diabetic wound tissues. It counts as in vivo. As to conditions: db/db mice, versus vehicle. Put shortly: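 db/db wounds were treated topically with the test compound or vehicle. Wound sections were incubated with the fluorogenic MMP gelatin substrate DQ-gel to localise MMP activity in situ. Nuclei were counterstained with DAPI, and the green fluorescence was imaged merged with the DAPI signal.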
Sequence of MMP-9 (P41245 108-730): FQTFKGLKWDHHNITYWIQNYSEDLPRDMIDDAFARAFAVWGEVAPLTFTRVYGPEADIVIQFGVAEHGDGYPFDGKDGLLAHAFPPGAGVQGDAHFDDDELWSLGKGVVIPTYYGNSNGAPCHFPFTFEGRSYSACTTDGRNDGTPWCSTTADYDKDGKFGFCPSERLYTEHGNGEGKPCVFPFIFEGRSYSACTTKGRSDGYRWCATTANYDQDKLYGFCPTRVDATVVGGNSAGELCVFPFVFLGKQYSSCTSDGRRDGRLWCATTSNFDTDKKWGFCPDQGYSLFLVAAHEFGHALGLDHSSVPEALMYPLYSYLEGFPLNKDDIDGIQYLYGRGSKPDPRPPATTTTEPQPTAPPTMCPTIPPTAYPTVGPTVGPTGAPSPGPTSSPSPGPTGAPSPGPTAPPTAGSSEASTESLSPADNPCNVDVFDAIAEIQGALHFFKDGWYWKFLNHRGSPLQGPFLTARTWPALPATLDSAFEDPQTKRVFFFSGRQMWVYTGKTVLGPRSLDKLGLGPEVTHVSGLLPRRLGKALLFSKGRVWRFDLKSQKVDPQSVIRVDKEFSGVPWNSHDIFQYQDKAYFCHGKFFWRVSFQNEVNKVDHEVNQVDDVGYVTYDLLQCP

In assay [10] the test system is apoptotic cells in wounds of diabetic mice. Kind of assay: TUNEL apoptosis detection in diabetic wound tissues. It counts as in vivo, mouse. Particulars: versus vehicle.
Assay [11] concerns db/db mice. In words: Excisional diabetic wound-healing model, topical treatment. It counts as in vivo, mouse. Put shortly:
as §2

For assay [12], the system named is ADAM10. Particulars: at 20 μM; cited from earlier work.
Assay [13] has as its system non-diabetic wounds in pigs. Particulars: cited from earlier work.
Assay [14] deals with non-diabetic wounds in humans. As to conditions: cited from earlier work.
Assay [15] has as its system non-diabetic wounds in rats. As to conditions: cited from earlier work.

The structures appear in SMILES notation.

One may read the Ki as the dissociation constant of the complex between target and ligand, obtained from inhibition or displacement. As to `Nc1ccc(Oc2ccc(S(=O)(=O)CC3CS3)cc2)cc1` (stereo not shown) [ND-322], in assay [1], the Ki was 15.7 ± 2 µM. Also, in assay [2], the “inhibition of MMP-1” value is 10%. In addition, the “re-epithelialization (H&E staining)” value in assay [3] and in [7] was “complete re-epithelialization” in each case. Moreover, the “inhibition of MMP-19” value in assay [4] was 9%. For the same compound, the “inhibition of MMP-7” value in assay [5] was 16%. Also, the “inhibition of ADAM9” value in assay [6] is recorded as 30%. The “wound healing as a percentage of the initial wound area” value came out at 62 ± 19% in assay [8] (day 7, mean ± SD); 82 ± 11% in assay [8] (day 10, mean ± SD); 96 ± 4% in assay [8] (day 14, mean ± SD); 70 ± 16% in assay [11] (day 10, mean ± SD); 92 ± 4% in assay [11] (day 14, mean ± SD). The “gelatinase activity (due to MMP-9) in wound tissues” value in assay [9] is “significantly decreased”. In assay [10], the “apoptosis in wound tissues (TUNEL)” value is “significantly decreased”. The “wound healing, difference versus vehicle-treated” value in assay [11] (days 1, 3 and 7, p > 0.2) is on record as “not statistically significant”. Besides, the “inhibition of ADAM10” value in [12] is reported as 21%.

As for `CNC(=O)[C@H](Cc1c[nH]c2ccccc12)NC(=O)[C@@H](CC(=O)NO)CC(C)C` [ilomastat], the epithelialization result in assay [13], in assay [14] and in assay [15] was “diminished epithelialization” throughout. Moreover, the wound closure result in [13], in assay [14] and in assay [15] was “delayed wound closure” in each case.
